The values below come from ChEMBL document CHEMBL1147789, “The search for novel TRPV1-antagonists: from carboxamides to benzimidazoles and indazolones” (Bioorg Med Chem Lett, 2006).

For data set [1], the target named is T1, Transient receptor potential cation channel subfamily V member 1 (Homo sapiens, UniProt Q8NER1). Kind of data set: Antagonist activity against capsaicin-induced intracellular calcium ion increase in CHO cells expressing human TRPV1 in FLIPR assay. In kind it is functional, cell-based.
T1 sequence (Q8NER1 whole entry): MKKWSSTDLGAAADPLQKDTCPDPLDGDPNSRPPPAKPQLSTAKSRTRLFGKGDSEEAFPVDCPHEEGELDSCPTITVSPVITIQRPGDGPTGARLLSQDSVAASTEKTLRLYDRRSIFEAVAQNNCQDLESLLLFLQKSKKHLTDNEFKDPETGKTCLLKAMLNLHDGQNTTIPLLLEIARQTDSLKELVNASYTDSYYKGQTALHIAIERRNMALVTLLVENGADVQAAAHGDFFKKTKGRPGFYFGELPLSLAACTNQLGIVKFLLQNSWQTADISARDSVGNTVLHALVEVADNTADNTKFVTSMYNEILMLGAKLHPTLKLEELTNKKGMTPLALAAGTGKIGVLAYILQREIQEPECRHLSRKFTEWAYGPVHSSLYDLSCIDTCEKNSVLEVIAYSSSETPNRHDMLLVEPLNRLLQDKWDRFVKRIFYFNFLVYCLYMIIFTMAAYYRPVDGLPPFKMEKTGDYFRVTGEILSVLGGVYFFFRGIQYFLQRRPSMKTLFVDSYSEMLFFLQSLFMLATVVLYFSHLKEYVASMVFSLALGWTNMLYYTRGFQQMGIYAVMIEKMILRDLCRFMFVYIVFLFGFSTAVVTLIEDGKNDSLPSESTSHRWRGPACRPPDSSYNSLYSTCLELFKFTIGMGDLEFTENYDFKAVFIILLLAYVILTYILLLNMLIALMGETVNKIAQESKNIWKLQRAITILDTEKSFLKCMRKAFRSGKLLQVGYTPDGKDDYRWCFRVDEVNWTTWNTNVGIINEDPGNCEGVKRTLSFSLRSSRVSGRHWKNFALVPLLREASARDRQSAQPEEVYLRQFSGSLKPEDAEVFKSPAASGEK
For data set [2], the target named is T1, Transient receptor potential cation channel subfamily V member 1. As to the kind of experiment: Inhibition of acidic pH 5.5-stimulated current in CHO cells expressing human TRPV1 receptor at 100 nM by patch clamp. Format: functional, cell-based.
The nature of data set [3]: AUC in hepatic portal vein of rat at 5 mg/kg, po. Details: dose 5 mg/kg, route oral. Format: ADME, organism-based, Plasma.
Data set [4] is described as follows: Systemic AUC in rat at 5 mg/kg, po. Particulars: in vivo. Format: ADME, organism-based. Details: dose 5 mg/kg, route oral. The method in brief:
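Oral dose of 5 mpk; AUC taken from systemic blood levels.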

The nature of data set [5]: Clearance in rat at 1 mg/kg, iv. Format: ADME, organism-based. Details: dose 1 mg/kg, route intravenous. The settings on record: in vivo.
A short description of data set [6]: Half life in rat at 1 mg/kg, iv. In kind it is ADME, organism-based. Details: dose 1 mg/kg, route intravenous. The settings on record: in vivo.
Data set [7] is described as follows: Volume of distribution in rat at 1 mg/kg, iv. Particulars: in vivo, read-out: Vdss. Also noted: dose 1 mg/kg, route intravenous. In kind it is ADME, organism-based.
For data set [8], the target named is Transient receptor potential cation channel subfamily V member 1 (Rattus norvegicus) (UniProt O35433). As to the kind of experiment: Decrease in carrageenan-induced thermal hyperalgesia in rat at 30 mg/kg, po. Format: functional, organism-based. Details: dose 30 mg/kg; scale not given: the % may be the effect or the level left. The method in brief: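 Rats received 0.1 mL intraplantar carrageenan, or saline for the uninflamed group, in the right hind limb. Two hours later they were dosed orally at 30 mpk. After 1 h, thermal withdrawal was retested three times on each hind paw (Hargreaves). Saline response was set as 0% hyperalgesia and carrageenan response as 100%.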
Sequence of Transient receptor potential cation channel subfamily V member 1 (Rattus norvegicus) (O35433 whole entry): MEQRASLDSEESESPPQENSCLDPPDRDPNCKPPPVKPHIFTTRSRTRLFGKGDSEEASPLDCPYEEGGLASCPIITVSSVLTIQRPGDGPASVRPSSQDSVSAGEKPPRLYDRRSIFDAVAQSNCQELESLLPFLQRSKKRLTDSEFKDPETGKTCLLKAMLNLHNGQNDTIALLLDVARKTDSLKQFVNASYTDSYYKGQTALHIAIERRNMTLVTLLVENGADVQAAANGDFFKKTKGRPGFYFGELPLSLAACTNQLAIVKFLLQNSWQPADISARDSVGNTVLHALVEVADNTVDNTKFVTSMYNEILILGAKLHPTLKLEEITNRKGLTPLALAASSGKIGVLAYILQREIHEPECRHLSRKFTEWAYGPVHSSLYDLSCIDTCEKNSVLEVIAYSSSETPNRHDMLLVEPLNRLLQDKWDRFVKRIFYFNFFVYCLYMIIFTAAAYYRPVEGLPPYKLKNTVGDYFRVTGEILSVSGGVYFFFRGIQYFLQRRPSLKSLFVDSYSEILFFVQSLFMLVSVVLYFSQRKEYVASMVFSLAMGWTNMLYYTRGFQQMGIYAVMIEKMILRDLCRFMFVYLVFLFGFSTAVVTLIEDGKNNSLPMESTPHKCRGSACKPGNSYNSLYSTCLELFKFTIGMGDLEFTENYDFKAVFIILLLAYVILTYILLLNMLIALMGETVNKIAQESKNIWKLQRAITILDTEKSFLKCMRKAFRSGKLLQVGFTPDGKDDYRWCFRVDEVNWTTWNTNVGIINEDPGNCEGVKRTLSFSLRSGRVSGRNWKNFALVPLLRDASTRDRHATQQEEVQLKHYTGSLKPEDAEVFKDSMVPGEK

Data set [9] deals with T2, Transient receptor potential cation channel subfamily V member 1 (Rattus norvegicus, UniProt O35433). Kind of data set: Activity against capsaicin-induced […] in CHO cells expressing rat TRPV1 assessed by patch clamp. In kind it is functional, cell-based. The method in brief: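 Whole-cell patch clamp on cells expressing rat TRPV1, stimulated with 500 nM capsaicin; IC50 for inhibition of the evoked response.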
T2 sequence (O35433 whole entry): as above

Data set [10] deals with T1, Transient receptor potential cation channel subfamily V member 1. Kind of data set: Inhibition of acidic pH 5.5-stimulated current in CHO cells expressing human TRPV1 receptor by patch clamp. In kind it is functional, cell-based.
Data set [11] addresses T2, Transient receptor potential cation channel subfamily V member 1. Kind of data set: Activity at rat TRPV1 as inhibition of pH 5.5-induced currents in CHO cells.

For the compound `COc1ccccc1-c1ccc2c(=O)n(-c3ccc(C(F)(F)F)cc3)[nH]c2c1`, in [1], the IC50 amounted to 0.17 µM.

As to `Cc1cccnc1-c1ccc(NC(=O)c2ccc(C(F)(F)F)cc2)cc1`, the IC50 in data set [1] amounted to 0.16 µM.

Consider `Cc1cccnc1-c1ccc2c(=O)n(-c3ccc(C(F)(F)F)cc3)[nH]c2c1`, for which, in data set [1], the IC50 worked out at 0.18 µM.

As to `O=c1c2cc(-c3ncccc3C(F)(F)F)ccc2[nH]n1-c1ccc(C(F)(F)F)cc1`, the IC50 in data set [1] came to 0.37 µM.

On to `FC(F)(F)c1ccc(-c2nc3cc(-c4ncccc4C(F)(F)F)ccc3[nH]2)cc1`, for which, in [2], the inhibition was 95%. Moreover, the IC50 in [1] amounted to 0.022 µM. For the same compound, the AUC is 1480 nM·h in data set [3] and 1250 nM·h in data set [4].

As for `O=c1c2ccc(-c3ncccc3C(F)(F)F)cc2[nH]n1-c1ccc(C(F)(F)F)cc1`, in data set [5], the clearance worked out at 0.48 L/h/kg. In data set [6], this compound showed a half-life of 3.6 h. In addition, in data set [7], the Vd turned out to be 2 L/kg. This compound also showed an Activity in [8] of 50%. In addition, the IC50 in [9] was determined as 0.22 µM; in data set [1], 0.035 µM; in data set [10] it was 0.004 µM; in data set [11], 0.065 µM. Besides, the figures for the AUC in data set [3] and in [4] were 6200 nM·h and 3000 nM·h, respectively.

Regarding `O=C(Nc1ccc(-c2ncccc2C(F)(F)F)cc1)c1ccc(C(F)(F)F)cc1`, the IC50 in data set [1] turned out to be 0.024 µM; in data set [10], 0.033 µM. In addition, the AUC in data set [3] was 80 nM·h; in data set [4], 40 nM·h.

`Oc1c2c(nn1-c1ccc(C(F)(F)F)cc1)NC(c1ncccc1C(F)(F)F)CC2` (stereo not drawn): in data set [1], the IC50 came to 0.29 µM.

For the compound `O=C(Nc1ccc(-c2ncccc2C(F)(F)F)cc1)c1ccccc1`, in [1], the IC50 was determined as 2.4 µM.

For the compound `Cc1cccnc1-c1ccc(NC(=O)c2cccc(C(F)(F)F)c2)cc1`, the IC50 in data set [1] came to 0.64 µM.

Regarding `Cc1cccnc1-c1ccc2c(=O)n(-c3ccc(C(F)(F)F)cc3)[nH]c2n1`, the concentration for half-maximal inhibition (IC50) in data set [1] was 0.27 µM.

With `O=c1c2ccccc2[nH]n1-c1ccc(C(F)(F)F)cc1`, the IC50 in data set [1] is 0.34 µM.

`Cc1ccc(C(=O)Nc2ccc(-c3ncccc3C(F)(F)F)cc2)cc1`: the half-inhibitory concentration (IC50) in [1] was found to be 1.1 µM.

Consider `CC(C)(C)c1ccc(C(=O)Nc2ccc(-c3ncccc3C(F)(F)F)cc2)cc1`, for which, in data set [1], the IC50 was 0.47 µM.

Take `O=C(Nc1ccc(-c2ccccn2)cc1)c1ccc(C(F)(F)F)cc1`: in [1], the half-inhibitory concentration (IC50) turned out to be 1.5 µM.

Take `Cc1ccc(-c2nc3cc(-c4ncccc4C(F)(F)F)ccc3[nH]2)cc1`: the IC50 in data set [1] was 0.17 µM.

As for `CC(C)(C)c1ccc(-c2nc3cc(-c4ncccc4C(F)(F)F)ccc3[nH]2)cc1`, in [1], the IC50 was found to be 0.224 µM.

With `Fc1ccc(-c2nc3cc(-c4ncccc4C(F)(F)F)ccc3[nH]2)cc1`, in data set [1], the IC50 worked out at 0.32 µM.
